# MrgX1 PAM: human MrgX1 positive allosteric modulation, primary screen; Q96LB2; MrgX1-HEK293, Fluo-4 calcium flux, FDSS; stronger effect = higher value; B-score at 10 µM; actives 0.63% (n = 310,000); AID 588675;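 active = plate-corrected calcium response at least 3 library SD above typical, normal starting fluorescence, not activating the receptor alone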;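 also: compound read alongside a low EC10 to EC30 dose of BAM8-22 agonist; peak minus trough fluorescence over baseline measured at the second addition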
# Target sequence (Q96LB2 whole entry, looked up): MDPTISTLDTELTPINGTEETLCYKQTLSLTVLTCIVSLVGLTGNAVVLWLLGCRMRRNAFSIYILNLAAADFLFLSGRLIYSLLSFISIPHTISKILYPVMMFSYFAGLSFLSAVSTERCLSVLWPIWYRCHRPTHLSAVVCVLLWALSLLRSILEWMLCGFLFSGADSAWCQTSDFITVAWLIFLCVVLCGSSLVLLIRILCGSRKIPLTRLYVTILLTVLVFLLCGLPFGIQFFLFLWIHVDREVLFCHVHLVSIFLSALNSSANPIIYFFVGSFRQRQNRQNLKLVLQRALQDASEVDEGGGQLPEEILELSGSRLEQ
# RGS4 act: RGS4 potentiation or activation; HEK293 M3R/inducible RGS4, carbachol calcium flux Fluo4; stronger effect = lower value; B-score at 10 µM; actives 0.92% (n = 310,000); AID 463111;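 active = B-score of the integrated calcium signal more than 4 SD below the library mean, with starting fluorescence not abnormally high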;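 also: negative B-score means reduced calcium response which marks RGS4 activation or potentiation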
#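 Material: Inducible-RGS4 HEK293 cells carrying M3 receptor; also added: carbachol at ECmax as muscarinic agonist stimulus; incubation: compound preincubation 20 min at room temperature before agonist; signal: Fluo4-AM (2 µM) calcium-flux fluorescence, kinetic read; measure: integrated calcium ratio converted to B score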
# Cl transport mod: modulators of human KCC2 chloride dependent transport; KCC2 cells, thallium flux FluoZin-2 fluorescence; B-score of Tl+ flux slope (higher = more flux/activation; lower = inhibition) at 10 µM; actives 2.2% (n = 190,000);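 active = thallium flux slope and its plate-corrected score both differing from the plate sample mean at a set confidence after two filtering rounds, in either direction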;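 also: slope of fluorescence scaled to starting intensity during 10 to 20 s after thallium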
# RGS4 block: human RGS4 inhibition; B-score at 10 µM; AID 463165; HEK293 M3R/RGS4 inducible, Fluo-4 calcium flux; stronger effect = higher value; triggered by carbachol at its EC20; actives 0.45% (n = 310,000); P49798;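 active = B-score, a plate-corrected calcium signal, over three deviations above library mean, with baseline fluorescence within five deviations of library mean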;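 also: RGS4 expression induced by doxycycline in cells with stable M3 receptor; B-score is computed from the integrated fluorescence ratio over baseline after carbachol; higher B-score means a larger calcium signal and so more RGS4 inhibition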
# Target sequence (P49798 whole entry, looked up): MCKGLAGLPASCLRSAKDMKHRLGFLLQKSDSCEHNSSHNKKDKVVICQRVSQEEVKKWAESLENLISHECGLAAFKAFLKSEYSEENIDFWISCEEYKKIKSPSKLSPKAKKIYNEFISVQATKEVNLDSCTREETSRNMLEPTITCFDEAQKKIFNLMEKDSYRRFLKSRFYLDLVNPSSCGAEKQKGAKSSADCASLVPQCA
# MrgX1 agonist: human MrgX1 receptor agonism, primary screen; Q96LB2; MrgX1-HEK293 cells, Fluo-4 calcium fluorescence, agonist mode; stronger effect = higher value; B-score at 10 µM; actives 0.44% (n = 310,000); AID 588627;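 active = calcium response B-score plate-corrected fluorescence ratio at least 3 library SD, with starting fluorescence B-score inside 5 SD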
#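 Test system: HEK293 cells stably expressing human MrgX1 receptor; Input: fifteen thousand cells per well; Dosing: compound delivered in addition one of three; Schedule: overnight seeding, then 1 h dark dye loading; Technique: Fluo-4 NW calcium fluorescence; Measure: B-scored fluorescence response ratio; Controls: positive and negative controls per plate.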
# MrgX1 antag: human MrgX1 receptor antagonism, primary screen; Q96LB2; AID 588676; MRGX1-HEK293 calcium flux, Fluo-4, BAM8-22 antagonism; stronger effect = lower value; B-score at 10 µM; actives 1.3% (n = 310,000);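 active = calcium-response B-score plate-corrected more than 3 library SD below zero, starting fluorescence within 5 deviations, no agonist response on first addition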;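 also: peak minus trough fluorescence over baseline after final BAM8-22 challenge near maximal dose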
# KCC2 secondary: confirmation of human KCC2 transport modulators. normalised thallium flux (F/F0 slope) at 10 µM. shares compounds with Cl transport mod. HEK293-KCC2, thallium flux, FluoZin2 fluorescence; stronger effect = higher value. AID 1713. actives 15% (n = 3,700);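 active = thallium flux slope above the same plate's solvent-only control mean plus 3 SD; inconclusive = the two replicate wells disagree; inactive = no significant difference from solvent-only control wells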
# KCC2 bumet counter: bumetanide-insensitive thallium flux in KCC2 cells with ouabain, counter-screen; actives 49% (n = 3,700); normalized thallium flux at 10 µM; HEK293-KCC2 + bumetanide/ouabain, thallium flux FluoZin2; stronger effect = higher value; shares compounds with Cl transport mod;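 active = thallium entry rate above the same plate's blocked-transporter control wells by more than 3 SD; inconclusive = the two repeat wells disagree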;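 also: raw slope of fluorescence over initial fluorescence between 10 and 20 s after thallium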
# KCC2 secondary2: confirmation of human KCC2 transport modulators. shares compounds with Cl transport mod. HEK293-KCC2, thallium flux FluoZin2 fluorescence; actives lie on both sides; F/F0 rise rate, 10–20 s post-thallium. normalized thallium flux at 10 µM. actives 23% (n = 3,700). AID 1715;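 active = thallium flux slope more than 3 SD above or below the plate's solvent-only control mean, mostly below; inconclusive = the two repeat wells disagreed; inactive = no significant shift from solvent-only controls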;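 also: raw slope with 0.1% DMSO as baseline and bumetanide as block control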
# HEK counter1: acts in parental HEK cells, KCC2 counter-screen | thallium flux rate (normalised fluorescence) at 10 µM | actives 46% (n = 3,700) | shares compounds with Cl transport mod | HEK293 parental cells, thallium flux FluoZin2, ouabain; baseline-ratio fluorescence slope, 10–20 s after thallium;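 active = thallium flux rate significantly above the same plate's solvent-only control wells, beyond their mean plus 3 SD; inconclusive = the two replicate wells gave conflicting results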
# KCC2 retest ouab: confirmation of human KCC2 modulators with ouabain | AID 1717 | HEK293-KCC2, thallium flux FluoZin2 fluorescence; bidirectional: low = inhibitor, high = activator | actives 48% (n = 3,700) | shares compounds with Cl transport mod | raw Tl+ flux slope (below DMSO = inhibition, above = activation) at 10 µM;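 active = thallium flux slope beyond 3 SD from same-plate DMSO control mean in most replicates, usually higher, sometimes lower; inconclusive = repeat tests gave conflicting results; inactive = no significant difference from controls in most replicates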;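 also: slope of initial-normalized fluorescence between seconds 10 and 20 after thallium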
# HEK counter2: parental HEK flux effect, counter-screen 2. thallium flux slope at 10 µM. shares compounds with Cl transport mod. actives 33% (n = 3,700). HEK293 parental, thallium flux FluoZin-2 fluorescence slope;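 active = thallium flux slope above the same plate's solvent-control mean plus 3 SD in both duplicate wells; inconclusive = duplicate wells that disagreed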;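 also: run without ouabain in cells lacking the KCC2 cotransporter; slope of fluorescence scaled to its starting value between 10 and 20 s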
# * = called active by the depositor; i = inactive; ? = inconclusive; / = no result given. An excerpt weighted towards active compounds, which were near 4.7% of everything screened.
SMILES,MrgX1 PAM,RGS4 act,Cl transport mod,RGS4 block,MrgX1 agonist,MrgX1 antag,KCC2 secondary,KCC2 bumet counter,KCC2 secondary2,HEK counter1,KCC2 retest ouab,HEK counter2
Cc1nn(-c2ccccc2)nc1C(=O)c1c(C)[nH]n(-c2ccccc2)c1=O,i,i,11*,i,i,i,0.015*,0.029*,0.038,?,0.034*,?
N#Cc1c2n(c3c(=O)n(Cc4ccc(Cl)cc4)cnc13)CCCCC2,i,i,/,i,i,i,0.0052,0.0044,0.023*,?,0.014*,0.01
O=C(NC(=S)Nc1cccc2ncccc12)c1cccs1,i,i,8.2*,i,i,i,?,0.035*,0.032,0.016*,0.025*,0.018*
CC1(C)Cc2c(sc(N)c2C#N)C(C)(C)N1,i,i,0.28,i,i,i,/,/,/,/,/,/
CCOC(=O)c1ccc(N2CN(C3CCCCC3)CNC2=S)cc1,i,i,-0.051,i,i,i,0.0073,0.0049,0.03,0.0085,0.019,0.012
COc1ccc(Nc2cc(C)c3ccc(O)cc3n2)cc1,i,i,-2.8,i,i,i,0.0079,0.0055,0.033,?,0.023,0.01
COc1ccc(Cn2ccnc2SCC(=O)Nc2nnc(C)s2)cc1,i,i,/,i,i,i,/,/,/,/,/,/
COc1ccc(-c2nc3ccccc3nc2-c2ccccc2)cc1,i,i,-0.13,i,i,i,/,/,/,/,/,/
Cc1ccc(Cn2nnc3c(=O)[nH]c(C4CCN(S(=O)(=O)c5ccc(S(=O)(=O)NC6CC6)cc5)CC4)nc32)cc1,i,i,/,i,i,i,/,/,/,/,/,/
CSc1ccc(CNC(=O)Cc2ccc(NC(=O)C3=C(C)OCCS3)cc2)cc1,i,i,/,i,i,i,/,/,/,/,/,/
CC(C)Oc1cccc(C(=O)Nc2ccccc2N2CCOCC2)c1,i,i,-8.5*,i,i,i,0.0081,0.0051,0.031,0.0069,0.033,0.011
O=S(=O)(CCN1CCN(C(c2ccccc2)c2ccccc2)CC1)C(F)(F)F,i,i,0.93,i,i,i,/,/,/,/,/,/
CCOC(=O)/C(C#N)=C1/C=C(C)NC(c2ccccc2O)=N1,i,i,-3.8*,i,i,i,0.0071,0.0036,0.022*,0.0053*,0.013*,?
CCC(C)(C)n1nnnc1C(c1cc2cc(C)ccc2[nH]c1=O)N1CCCC1 (configuration not stated),i,i,-0.015,i,i,i,/,/,/,/,/,/
Cc1[nH]c(=S)c(C#N)c2c1CCCC2,i,i,3.8*,i,i,i,0.0088,0.0086*,0.035,0.011*,0.021,0.011
Cc1ccc(-c2csc3ncnc(SCc4ccc(C(=O)O)cc4)c23)cc1,i,i,140*,i,i,i,0.0082,0.12*,0.095*,0.094*,0.11*,0.09*
Cc1cccc(NC(=S)N=Nc2c(O)n(C)c3ccc(S(=O)(=O)N4CCOCC4)cc23)c1,i,i,11*,i,i,i,?,0.055*,0.031,0.019*,0.026,?
O=C(Nc1ccccc1C(=O)O)C1=NN=CC1,i,i,/,i,i,i,/,/,/,/,/,/
CC(=O)c1cccc(NC(=O)Cn2cnc(S(=O)(=O)N3CCCC3)c2)c1,i,i,/,i,i,i,/,/,/,/,/,/
CN(CC(=O)N1CC(=O)N(CCc2ccccc2)C(=O)C1)S(=O)(=O)c1cccc2nsnc12,i,i,-4*,i,i,i,0.0058,0.0056*,?,0.0085,?,0.012
O=C(CSc1nc(-c2ccc(F)cc2)cs1)N1CCN(C(=O)c2ccco2)CC1,i,i,-3.1*,i,i,i,0.0074,0.0061,0.029,0.0061,0.015*,0.009
Fc1c(F)c(F)c(/C=N/NC(=S)Nc2cccnc2)c(F)c1F,i,i,19*,i,i,i,0.0099,0.03*,0.036,0.015*,?,?
O=C(NC(=S)Nc1ccc2c(c1)OCO2)c1ccc(Cl)cc1,i,i,8.2*,i,i,i,0.0093,0.012*,0.039,?,0.026*,0.012
N#C/C(=C/c1ccc([N+](=O)[O-])cc1)C(=O)Nc1ccccc1O,i,i,-1.7,i,i,i,/,/,/,/,/,/
CC(=O)Nc1ccc(SCc2csc(C)n2)cc1,i,i,/,i,i,i,/,/,/,/,/,/
CC(=O)N1c2ccc(S(=O)(=O)NCCC(=O)Nc3ccc(F)cc3C)cc2CC1C (configuration not stated),i,i,/,i,i,i,/,/,/,/,/,/
O=C(CCN1CCN(C(c2ccccc2)c2ccccc2)CC1)N/N=C/c1ccc(O)cc1O,i,i,-0.14,i,i,i,/,/,/,/,/,/
CC1CCC/C(=N\NC(=S)NCc2ccccc2)C1 (configuration not stated),i,i,8.1*,i,i,i,0.017,0.01*,0.027,?,0.017,0.012
Cn1ccsc1=NC(=O)c1ccc(OC(F)(F)F)cc1,i,i,/,i,i,i,/,/,/,/,/,/

# Source: PubChem BioAssay
